Test: Toxicity liver stage against HepG2, at 10uM
Type: cell-based
Design: test concentration 10 uM, cell line HepG2-A16-CD81EGFP
Conditions: human, HepG2-A16-CD81EGFP cells; read-out: INHIBITION
Outline: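 Uninfected HepG2-A16-CD81EGFP cells, 3 × 10^3 per well, 1536-well, plated on prespotted compound at 10 μM final, parasite-free screening media added to match infected plates; puromycin 10 μM positive, DMSO 0.5% negative; run in parallel with 48 h PbLuc assay at 37 °C, 5% CO2; viability by CellTiter-Glo luminescence, normalized to controls.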

| Compound | cytotoxicity at 10 µM |
| --- | --- |
| O=c1[nH]c2nc(N3CCCC3)ncc2c(=O)n1-c1cccc(F)c1 | 8.24% |
| O=C(NCCNc1cnccn1)c1scnc1Cl | 8.11% |
| CC(C(=O)N1CCCN(c2ncccc2C#N)CC1)n1ccnc1 (centres undefined) | -2.6% |
| O=C(c1ccccc1)N1CCO[C@@H]2CNC[C@@H]21 | -100% |
| COCc1cn(C[C@H]2CC3CCN2C[C@@H]3C(=O)Nc2ccccc2)nn1 (some centres undefined) | -0.522% |
| COc1cccc(-c2noc(-c3ccc(NCCCO)nc3)n2)c1OC | -1.5% |
| O=S(=O)(c1ccc(F)cc1)N1CCCCC1c1cc[nH]n1 (centres undefined) | -3.55% |
| CN(C)C1CCN(C(=O)NCc2ccc(Cn3cncn3)cc2)CC1 | -3.6% |
| COc1cc(CNCc2ccnc(N3CCOCC3)c2)cc(Cl)c1OC | -8.7% |
| Fc1cnc(N2CCO[C@H]3[C@H](OCC4CCOCC4)CC[C@@H]32)nc1 | 10.7% |
| CNC(=O)CN1CCN(C(=O)Nc2ccc(Cl)cc2F)CC1 | 1.41% |
| CCS(=O)(=O)N1CC[C@H]2OCC[C@@]2(C(=O)NC)C1 | -72.6% |
| CC(NC1CCN(CCS(C)(=O)=O)CC1)c1ccc(Cl)cc1 (centres undefined) | -6.51% |
| O=C(c1ccn(-c2ccc(F)cc2)n1)N(CCO)Cc1cccnc1 | 17.5% |
| CN(Cc1cccnc1)C[C@H]1OC[C@@H]2CCN(c3ncccn3)C[C@@H]21 | -108% |
| O=C1CC(c2ccc3ccccc3n2)c2c(n[nH]c2C2CCC2)N1 (centres undefined) | -6.43% |
| Cc1cnn(CC2CCCN2Cc2nnc(C(C)C)o2)c1 (centres undefined) | -20.3% |
| O=C(CSc1ncccn1)N1C[C@@H]2CC[C@H]1CN(Cc1ccncc1)C2 | -13% |
| CCOCc1nnc(NCc2cccnc2)o1 | 10.9% |
| CC(C)=CCN1C[C@@H]2CN(C(=O)c3cnccc3C)C[C@]2(C(=O)O)C1 | 2.85% |
| CN1CCN(C(=O)c2cccn2C)c2ccccc2C1 | 7.28% |
| CN(C)CCN(C)C(=O)Nc1cc(F)cc(N2CCCC2)c1 | -2.22% |
| Cc1cc(C2CCCN2C(=O)NCc2cccnc2N(C)C)on1 (centres undefined) | -8.1% |
| CCOCC(=O)N1CCC2(CC1)CN(Cc1cccnc1)C(=O)CO2 | -0.125% |
| COc1ccc2c(c1)C(=O)CC1(CCN(Cc3ccc(F)cc3)CC1)O2 | 16.6% |
| COCc1nc2nc(O)c3c(n2n1)NC(=O)CC3c1ccccc1Cl (centres undefined) | -20.8% |
| Cc1cc(N2CCCN(C(=O)Cc3cc(F)cc(F)c3)CC2)ccn1 | -6.7% |

| Compound | cytotoxicity at 10 µM |
| --- | --- |
| Cc1ccccc1[C@@H]1CN(Cc2c(C)noc2C)C[C@H]1C(=O)O | -7.74% |
| COc1ccc(C2Nc3cc(Cl)ccc3C3=NCCN32)cc1O (centres undefined) | -31.1% |
| CNC(=O)N1CCc2nc(C(=O)NCc3cccc(OC)c3)sc2CC1 | -84.2% |
| O=C(NCc1nncn1-c1ccccc1)C1CCCCC1 | -22.1% |
| COCCN1CCC2(CCN(Cc3cccs3)CC2)C1=O | 1.22% |
| O=C(N[C@@H]1CN(c2ncccn2)C[C@@H]2CCCO[C@@H]21)c1ccnnc1 | 6.32% |
| O=C(O)c1nc(SCc2ccccc2)ncc1Br | 0.231% |
| COc1cc(C(C)=O)ccc1OCC(=O)N(Cc1ccsc1)C1CC1 | 1.88% |
| CC(C)n1[nH]c(=O)c2c1NC(=O)CC2c1ccc(C#N)cc1 (centres undefined) | 3.92% |
| O=C(Nc1cnccn1)[C@H]1CO[C@H]2CCN(c3ncc(F)cn3)C[C@H]2C1 | 1.2% |
| CCC(CO)N(Cc1ccccn1)Cc1c[nH]nc1-c1ccc(F)cc1 (centres undefined) | -1.83% |
| CO[C@@H]1CC[C@@H](NC(=O)CCc2ccc(Cl)cc2)[C@H]1O | 3.84% |
| CN1CC2(CCN(C(=O)c3ccc4nccnc4c3)CC2)CC1=O | -1.7% |
| O=C(c1cc(C2CC2)[nH]n1)N1CCN(Cc2ccc(Cl)cc2)CC1 | 37.2% |
| Cc1cccc(CN2CCN(C(=O)c3cccnc3O)CC2)c1 | 1.73% |
| CC(C)(C)c1c[nH]c([C@@H]2COCCN2C2CCOCC2)n1 | -5.8% |
| Cn1c(=O)n(C)c2nc(Br)c(CC(=O)c3ccccc3)n2c1=O | 0.9% |
| CN(C(=O)CN1CCCC1c1cnn(C)c1)C1(C#N)CCCCC1 (centres undefined) | 1.41% |
| CSc1ccc2c(C)cc(N[C@@H](C)CO)nc2c1 | -1.07% |
| O=C(Nc1nccs1)c1csc(NC2CCCC2)n1 | 42% |
| O=C(CN1CCCCCC1)NCc1cccnc1Oc1ccccc1 | -11.1% |
| Cc1ncccc1Oc1ncnc(N2CCC(O)(CO)CC2)c1C | -2.4% |
| Cc1cc(CN2CCN(C(C)C)C(CCO)C2)[nH]n1 (centres undefined) | 4.86% |
| CS(=O)(=O)NC[C@]12COC[C@H]1CN(CC1CCCC1)C2 | 1.52% |
| OC1(CN2CCC(Cc3ccccc3)CC2)CCC1 | -8.26% |
| CC(CC#N)N(C)Cc1ccccc1Cl (centres undefined) | -8.67% |
| COCC(=O)NC1CC2(CCN(CC3CC3)CC2)Oc2ccccc21 (centres undefined) | -2.6% |

From ChEMBL document CHEMBL4513216, “Probing the Open Global Health Chemical Diversity Library for Multistage-Active Starting Points for Next-Generation Antimalarials” (ACS Infect Dis, 2020)
